Converted amounts (≈) assume the structure as drawn.
Tests used:
Streptococcus pneumoniae [1] = test: Antibacterial activity against fluoroquinolone, dye-susceptible Streptococcus pneumoniae M295 S overexpressing patA, patB by standardized agar doubling dilution method; type: functional
In short: (§1)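 MIC by agar doubling dilution following BSAC guidelines. Strains grown in brain heart infusion broth 24 h at 37°C in 5% CO2. Where an efflux pump inhibitor applies, MIC redetermined with reserpine at 20 μg/ml or sodium orthovanadate at 50 μM. Synergy taken as a fall in MIC of ≥2 dilutions with inhibitor present. Dye resistance defined relative to R6 (both dyes ≥2 dilutions higher).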

Streptococcus pneumoniae [2] = test: Antibacterial activity against Streptococcus pneumoniae M305 overexpressing patA, patB and inactivated patB with single mutation by standardized agar doubling dilution method; type: functional
In short: (§2)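 MICs determined by BSAC standardized agar doubling dilution. Strains were grown in brain heart infusion broth for 24 h at 37°C in 5% CO2. Inhibitor arms had reserpine at 20 μg/ml or sodium orthovanadate at 50 μM in the agar. Mutants were made by transforming magellan2 insertion amplimers into clinical isolates and selecting on spectinomycin 100 mg/liter, with a no-DNA spontaneous-mutation control.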

Streptococcus pneumoniae [3] = test: Antibacterial activity against Streptococcus pneumoniae M87A overexpressing patA, patB and inactivated patA with single mutation by standardized agar doubling dilution method in presence of 20 ug/ml reserpine efflux pump inhibitor; type: functional
In short: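 MICs were determined by BSAC agar doubling dilution in the presence of reserpine at 20 μg/ml. Strains were grown in BHI broth for 24 h at 37°C in 5% CO2, with R6 as control. Synergy was defined as an MIC drop of ≥2 dilutions with the inhibitor.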

Streptococcus pneumoniae [4] = test: Antibacterial activity against Streptococcus pneumoniae M307 overexpressing patA, patB and inactivated patB with single mutation by standardized agar doubling dilution method in presence of 50 uM sodium orthovanadate efflux pump inhibitor; type: functional; in short: as §2
Streptococcus pneumoniae [5] = test: Antibacterial activity against Streptococcus pneumoniae M311 overexpressing patA, patB and inactivated patA with single mutation by standardized agar doubling dilution method; type: functional; in short: as §2
Streptococcus pneumoniae [6] = test: Antibacterial activity against fluoroquinolone, dye-resistant Streptococcus pneumoniae by standardized agar doubling dilution method; type: functional; in short: as §1
Streptococcus pneumoniae [7] = test: Antibacterial activity against Streptococcus pneumoniae M46A overexpressing patA, patB and inactivated patA with single mutation by standardized agar doubling dilution method in presence of 50 uM sodium orthovanadate efflux pump inhibitor; type: functional
In short: (§3)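 MICs were determined by BSAC agar doubling dilution in the presence of sodium orthovanadate at 50 μM. Cultures were grown in BHI broth for 24 h at 37°C in 5% CO2, with R6 as control. Synergy was defined as an MIC reduction of ≥2 dilutions with the inhibitor present.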

Streptococcus pneumoniae [8] = test: Antibacterial activity against fluoroquinolone, dye-resistant Streptococcus pneumoniae M87 overexpressing patA, patB by standardized agar doubling dilution method; type: functional; in short: as §1
Streptococcus pneumoniae [9] = test: Antibacterial activity against fluoroquinolone-resistant Streptococcus pneumoniae M98 FQ-R overexpressing patA, patB by standardized agar doubling dilution method in presence of 20 ug/ml reserpine efflux pump inhibitor; type: functional
In short: (§4)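 MIC by agar doubling dilution per BSAC guidelines; strains pregrown in brain heart infusion broth 24 h, 37°C, 5% CO2. MICs measured alone and with efflux pump inhibitors reserpine (20 μg/ml) or sodium orthovanadate (50 μM); synergy defined as ≥2-dilution MIC reduction in presence of inhibitor.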

Streptococcus pneumoniae [10] = test: Antibacterial activity against Streptococcus pneumoniae M87B overexpressing patA, patB and inactivated patB with single mutation by standardized agar doubling dilution method in presence of 50 uM sodium orthovanadate efflux pump inhibitor; type: functional; in short: as §3
Streptococcus pneumoniae [11] = test: Antibacterial activity against fluoroquinolone, dye-resistant Streptococcus pneumoniae M296 overexpressing patA, patB by standardized agar doubling dilution method in presence of 50 uM sodium orthovanadate efflux pump inhibitor; type: functional; in short: as §1
Streptococcus pneumoniae [12] = test: Antibacterial activity against fluoroquinolone, dye-resistant Streptococcus pneumoniae M50 overexpressing patA, patB by standardized agar doubling dilution method in presence of 20 ug/ml reserpine efflux pump inhibitor; type: functional; in short: as §1
Streptococcus pneumoniae [13] = test: Antibacterial activity against Streptococcus pneumoniae M298 overexpressing patA, patB and inactivated patA with single mutation by standardized agar doubling dilution method in presence of 50 uM sodium orthovanadate efflux pump inhibitor; type: functional; in short: as §2
Streptococcus pneumoniae [14] = test: Antibacterial activity against wild type Streptococcus pneumoniae M3 NCTC 7466 type 2 by standardized agar doubling dilution method in presence of 50 uM sodium orthovanadate efflux pump inhibitor; type: functional; in short: as §4
Streptococcus pneumoniae [15] = test: Antibacterial activity against Streptococcus pneumoniae M87B overexpressing patA, patB and inactivated patB with single mutation by standardized agar doubling dilution method; type: functional
In short: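 MICs were determined by agar doubling dilution following BSAC guidelines, with no efflux inhibitor. Strains were grown in brain heart infusion broth for 24 h at 37°C in 5% CO2. Species identity was confirmed by Gram stain, optochin sensitivity and capsule test. Control strain R6 was tested alongside.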

Streptococcus pneumoniae [16] = test: Antibacterial activity against Streptococcus pneumoniae M305 overexpressing patA, patB and inactivated patB with single mutation by standardized agar doubling dilution method in presence of 50 uM sodium orthovanadate efflux pump inhibitor; type: functional; in short: as §2
Streptococcus pneumoniae [17] = test: Antibacterial activity against Streptococcus pneumoniae M319 overexpressing patA, patB and inactivated patB with single mutation by standardized agar doubling dilution method in presence of 50 uM sodium orthovanadate efflux pump inhibitor; type: functional; in short: as §3
Streptococcus pneumoniae [18] = test: Antibacterial activity against fluoroquinolone-resistant Streptococcus pneumoniae M79 FQ-R overexpressing patA, patB by standardized agar doubling dilution method; type: functional
In short: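 Clinical S. pneumoniae isolates grown in BHI broth 24 h at 37°C in 5% CO2. MICs by agar doubling dilution per BSAC guidelines, alone or with efflux inhibitor reserpine (20 μg/ml) or sodium orthovanadate (50 μM). Synergy defined as ≥2-dilution MIC reduction in presence of inhibitor.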

Streptococcus pneumoniae [19] = test: Antibacterial activity against fluoroquinolone, dye-resistant Streptococcus pneumoniae M42 overexpressing patA, patB by standardized agar doubling dilution method in presence of 50 uM sodium orthovanadate efflux pump inhibitor; type: functional; in short: as §1
Streptococcus pneumoniae [20] = test: Antibacterial activity against Streptococcus pneumoniae M45B overexpressing patA, patB and inactivated patB with single mutation by standardized agar doubling dilution method in presence of 50 uM sodium orthovanadate efflux pump inhibitor; type: functional; in short: as §3
Streptococcus pneumoniae [21] = test: Antibacterial activity against Streptococcus pneumoniae M306 overexpressing patA, patB and inactivated patB with single mutation by standardized agar doubling dilution method in presence of 20 ug/ml reserpine efflux pump inhibitor; type: functional; in short: as §2
Streptococcus pneumoniae [22] = test: Antibacterial activity against Streptococcus pneumoniae M46B overexpressing patA, patB and inactivated patB with single mutation by standardized agar doubling dilution method in presence of 50 uM sodium orthovanadate efflux pump inhibitor; type: functional; in short: as §3
Streptococcus pneumoniae [23] = test: Antibacterial activity against Streptococcus pneumoniae M304 overexpressing patA, patB and inactivated patA with single mutation by standardized agar doubling dilution method in presence of 50 uM sodium orthovanadate efflux pump inhibitor; type: functional; in short: as §2
Streptococcus pneumoniae [24] = test: Antibacterial activity against fluoroquinolone, dye-resistant Streptococcus pneumoniae M45 overexpressing patA, patB by standardized agar doubling dilution method; type: functional; in short: as §1
Streptococcus pneumoniae [25] = test: Antibacterial activity against Streptococcus pneumoniae M298 overexpressing patA, patB and inactivated patA with single mutation by standardized agar doubling dilution method in presence of 20 ug/ml reserpine efflux pump inhibitor
Streptococcus pneumoniae [26] = test: Antibacterial activity against Streptococcus pneumoniae M301 overexpressing patA, patB and inactivated patA with single mutation by standardized agar doubling dilution method; type: functional; in short: as §2
Streptococcus pneumoniae [27] = test: Antibacterial activity against Streptococcus pneumoniae M304 overexpressing patA, patB and inactivated patA with single mutation by standardized agar doubling dilution method in presence of 20 ug/ml reserpine efflux pump inhibitor; type: functional; in short: as §2

SMILES: O=C(O)c1cn(C2CC2)c2cc(N3CCNCC3)c(F)cc2c1=O [CIPROFLOXACIN]
- MIC (Streptococcus pneumoniae [1]): 1 µg/mL (≈ 3.02 µM)
- MIC (Streptococcus pneumoniae [2]): 8 µg/mL (≈ 24.1 µM)
- MIC (Streptococcus pneumoniae [3]): 8 µg/mL
- MIC (Streptococcus pneumoniae [4]): 8 µg/mL
- MIC (Streptococcus pneumoniae [5]): 8 µg/mL (≈ 24.1 µM)
- MIC90 (Streptococcus pneumoniae [6]): 16 µg/mL (≈ 48.3 µM)
- MIC (Streptococcus pneumoniae [7]): 0.12 µg/mL
- MIC (Streptococcus pneumoniae [8]): 32 µg/mL (≈ 96.6 µM)
- MIC (Streptococcus pneumoniae [9]): 2 µg/mL
- MIC (Streptococcus pneumoniae [10]): 8 µg/mL
- MIC (Streptococcus pneumoniae [11]): 8 µg/mL
- MIC (Streptococcus pneumoniae [12]): 32 µg/mL
- MIC (Streptococcus pneumoniae [13]): 8 µg/mL
- MIC (Streptococcus pneumoniae [14]): 1 µg/mL
- MIC (Streptococcus pneumoniae [15]): 8 µg/mL (≈ 24.1 µM)
- MIC (Streptococcus pneumoniae [16]): 8 µg/mL
- MIC (Streptococcus pneumoniae [17]): 16 µg/mL
- MIC (Streptococcus pneumoniae [18]): 32 µg/mL (≈ 96.6 µM)
- MIC (Streptococcus pneumoniae [19]): 16 µg/mL
- MIC (Streptococcus pneumoniae [20]): 1 µg/mL
- MIC (Streptococcus pneumoniae [21]): 4 µg/mL
- MIC (Streptococcus pneumoniae [22]): 0.12 µg/mL
- MIC (Streptococcus pneumoniae [23]): 2 µg/mL
- MIC (Streptococcus pneumoniae [24]): 4 µg/mL (≈ 12.1 µM)
- MIC (Streptococcus pneumoniae [25]): 8 µg/mL
- MIC (Streptococcus pneumoniae [26]): 8 µg/mL (≈ 24.1 µM)
- MIC (Streptococcus pneumoniae [27]): 1 µg/mL

SMILES: CC[n+]1c(-c2ccccc2)c2cc(N)ccc2c2ccc(N)cc21.[Br-] [HOMIDIUM BROMIDE]
- MIC (Streptococcus pneumoniae [1]): 2 µg/mL
- MIC (Streptococcus pneumoniae [2]): 0.5 µg/mL
- MIC (Streptococcus pneumoniae [3]): 0.5 µg/mL
- MIC (Streptococcus pneumoniae [4]): 2 µg/mL
- MIC (Streptococcus pneumoniae [5]): 0.5 µg/mL
- MIC90 (Streptococcus pneumoniae [6]): 8 µg/mL
- MIC (Streptococcus pneumoniae [7]): 0.5 µg/mL
- MIC (Streptococcus pneumoniae [8]): 4 µg/mL
- MIC (Streptococcus pneumoniae [9]): 0.12 µg/mL
- MIC (Streptococcus pneumoniae [10]): 0.5 µg/mL
- MIC (Streptococcus pneumoniae [11]): 2 µg/mL
- MIC (Streptococcus pneumoniae [12]): 0.5 µg/mL
- MIC (Streptococcus pneumoniae [13]): 0.5 µg/mL
- MIC (Streptococcus pneumoniae [14]): 0.3 µg/mL
- MIC (Streptococcus pneumoniae [15]): 0.5 µg/mL
- MIC (Streptococcus pneumoniae [16]): 0.25 µg/mL
- MIC (Streptococcus pneumoniae [17]): 0.5 µg/mL
- MIC (Streptococcus pneumoniae [18]): 2 µg/mL
- MIC (Streptococcus pneumoniae [19]): 1 µg/mL
- MIC (Streptococcus pneumoniae [20]): 0.5 µg/mL
- MIC (Streptococcus pneumoniae [21]): 0.5 µg/mL
- MIC (Streptococcus pneumoniae [22]): 0.5 µg/mL
- MIC (Streptococcus pneumoniae [23]): 0.25 µg/mL
- MIC (Streptococcus pneumoniae [24]): 4 µg/mL
- MIC (Streptococcus pneumoniae [25]): 0.5 µg/mL
- MIC (Streptococcus pneumoniae [26]): 0.5 µg/mL
- MIC (Streptococcus pneumoniae [27]): 0.5 µg/mL

From ChEMBL document CHEMBL1687824, “Overexpression of patA and patB, which encode ABC transporters, is associated with fluoroquinolone resistance in clinical isolates of Streptococcus pneumoniae” (2011)
